Article PMC5071636 (Acta Pharmaceutica Sinica. B, 2016)

Experiments:
eEF2K in cells = conditions: cited from earlier work
eEF2K = conditions: cited from earlier work
[1] = tested on: eEF2 phosphorylation in MDA-MB-453 cells; assay: Western blot of phospho-eEF2; type: cell-based, human
Method in brief: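 MDA-MB-453 grown in L15 with 10% FBS, 1 mmol/L pyruvate, 0.5 mg/mL geneticin, no CO2. Seeded at 2×10^5 cells/well; 24 h later given test compound at several concentrations for 6 h. Lysed in 2× SDS loading buffer, 95 °C 10 min, on 10% gels to PVDF, milk-blocked. Probed overnight at 4 °C for phospho-eEF2 Thr56 and eEF2, β-actin loading control. Fluorescent secondary read-out. Three independent experiments in duplicate, mean ±SEM.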

[2] = tested on: eEF2 phosphorylation in H1299 cells; assay: Western blot of phospho-eEF2 in H1299 cells; type: cell-based, human; conditions: 6 h treatment
cells = conditions: at high concentrations; cited from earlier work
[3] = tested on: eEF2 phosphorylation in HCT116 cells; assay: Western blot of phospho-eEF2 in HCT116 cells; type: cell-based, human; conditions: 6 h treatment

CCCCCCCCCCCCCCCC[n+]1ccn(Cc2ccccc2)c1C.[I-] [NH125, 1-Benzyl-3-cetyl-2-methylimidazolium iodide]
effect on eEF2 phosphorylation in vivo (eEF2K in cells): promotes eEF2 phosphorylation | effect on eEF2K activity in vitro (eEF2K): inhibits eEF2K activity

c1cnc2sccc2c1 [Thieno [2,3-b] pyridine]
inhibitory effects on eEF2K in cells (eEF2K in cells): weak inhibitory effects

CCn1c(=O)c2cc(C(N)=O)c(N)nc2n(C2CC2)c1=O [A484954]
effect on eEF2 phosphorylation (p-eEF2) ([1]; MDA-MB-453 cells, 6 h treatment): capable of inhibiting eEF2 phosphorylation | total protein level of eEF2 ([1]; in the cell): not affected | effect on eEF2 phosphorylation (p-eEF2) [2]: capable of inhibiting eEF2 phosphorylation | potency on eEF2K in cells (eEF2K in cells): rather low potency | cytotoxicity (cells): cytotoxic at high concentrations | effect on eEF2 phosphorylation (p-eEF2) [3]: capable of inhibiting eEF2 phosphorylation
